In ChEMBL document CHEMBL5678815 (Clin Cancer Res, 2017):

Experiments:
[1] = target: Casein kinase I isoform epsilon (Homo sapiens) (UniProt P49674); assay: Inhibition of human CSNK1E assessed as remaining activity at 1 uM by ATP-competition binding assay relative to control
Outline: (§1)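 KINOMEscan ATP-site-dependent competition binding panel of 395 human kinases, with compound tested at 1 μM. Binding is reported as remaining signal relative to control.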

[2] = target: Serine/threonine-protein kinase 17A (Homo sapiens) (UniProt Q9UEE5); assay: Inhibition of human DRAK1 assessed as remaining activity at 1 uM by ATP-competition binding assay relative to control; outline: as §1
Chain of Serine/threonine-protein kinase 17A (Homo sapiens) (Q9UEE5 whole entry): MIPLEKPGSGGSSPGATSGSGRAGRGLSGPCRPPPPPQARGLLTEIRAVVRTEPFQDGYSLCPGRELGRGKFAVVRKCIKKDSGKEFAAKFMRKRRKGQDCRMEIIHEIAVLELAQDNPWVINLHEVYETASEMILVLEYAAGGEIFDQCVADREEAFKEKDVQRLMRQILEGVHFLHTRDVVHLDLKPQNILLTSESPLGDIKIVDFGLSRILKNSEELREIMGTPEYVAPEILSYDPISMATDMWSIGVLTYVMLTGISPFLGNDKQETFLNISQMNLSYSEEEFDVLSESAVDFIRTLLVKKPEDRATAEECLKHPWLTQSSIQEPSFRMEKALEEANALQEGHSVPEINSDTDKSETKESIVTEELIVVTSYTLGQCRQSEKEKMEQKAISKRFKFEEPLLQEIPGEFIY

[3] = target: Receptor tyrosine-protein kinase erbB-4 (Homo sapiens) (UniProt Q15303); assay: Inhibition of human ERBB4 assessed as remaining activity at 1 uM by ATP-competition binding assay relative to control
Chain of Receptor tyrosine-protein kinase erbB-4 (Homo sapiens) (Q15303 whole entry): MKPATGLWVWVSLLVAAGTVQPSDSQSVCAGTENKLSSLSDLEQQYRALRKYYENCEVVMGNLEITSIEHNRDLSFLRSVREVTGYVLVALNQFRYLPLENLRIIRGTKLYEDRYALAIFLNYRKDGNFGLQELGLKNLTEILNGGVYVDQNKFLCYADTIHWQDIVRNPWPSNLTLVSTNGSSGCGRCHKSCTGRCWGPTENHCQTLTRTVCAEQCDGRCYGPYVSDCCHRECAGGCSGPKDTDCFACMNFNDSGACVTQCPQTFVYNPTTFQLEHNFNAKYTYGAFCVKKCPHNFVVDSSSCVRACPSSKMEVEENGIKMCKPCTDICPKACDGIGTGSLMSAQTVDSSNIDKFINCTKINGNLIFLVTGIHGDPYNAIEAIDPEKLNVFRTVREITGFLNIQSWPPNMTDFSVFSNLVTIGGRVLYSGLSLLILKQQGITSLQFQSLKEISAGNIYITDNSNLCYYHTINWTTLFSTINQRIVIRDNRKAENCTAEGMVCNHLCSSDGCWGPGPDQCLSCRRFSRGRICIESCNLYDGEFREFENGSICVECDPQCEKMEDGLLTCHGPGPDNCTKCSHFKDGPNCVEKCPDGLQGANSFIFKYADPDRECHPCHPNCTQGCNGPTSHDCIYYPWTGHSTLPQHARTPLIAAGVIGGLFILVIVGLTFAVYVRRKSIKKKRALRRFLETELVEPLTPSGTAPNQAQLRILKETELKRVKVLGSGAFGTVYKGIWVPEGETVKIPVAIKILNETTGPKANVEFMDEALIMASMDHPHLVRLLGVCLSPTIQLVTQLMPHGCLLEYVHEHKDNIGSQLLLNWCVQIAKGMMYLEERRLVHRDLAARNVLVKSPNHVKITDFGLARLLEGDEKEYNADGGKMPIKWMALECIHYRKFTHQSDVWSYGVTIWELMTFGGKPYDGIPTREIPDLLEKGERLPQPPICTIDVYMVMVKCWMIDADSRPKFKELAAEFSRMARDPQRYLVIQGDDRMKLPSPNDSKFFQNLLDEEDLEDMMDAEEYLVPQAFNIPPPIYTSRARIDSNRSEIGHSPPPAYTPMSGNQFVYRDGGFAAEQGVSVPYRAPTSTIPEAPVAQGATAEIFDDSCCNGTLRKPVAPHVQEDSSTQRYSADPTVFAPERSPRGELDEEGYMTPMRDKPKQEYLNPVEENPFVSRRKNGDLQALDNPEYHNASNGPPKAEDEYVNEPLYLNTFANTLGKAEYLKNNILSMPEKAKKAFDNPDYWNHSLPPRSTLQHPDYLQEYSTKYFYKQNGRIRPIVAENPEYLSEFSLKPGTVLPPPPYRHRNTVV
Outline: (§2)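 Single-point profiling at 1μM in an ATP-site-dependent competition binding assay across a panel of 395 human kinases, including mutant forms. The read-out is kinase binding signal in the presence of test agent, expressed as inhibition relative to the control signal. This screen assessed noncovalent binding interactions.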

[4] = target: Mitogen-activated protein kinase 6 (Homo sapiens) (UniProt Q16659); assay: Inhibition of human ERK3 assessed as remaining activity at 1 uM by ATP-competition binding assay relative to control; outline: as §2
Chain of Mitogen-activated protein kinase 6 (Homo sapiens) (Q16659 whole entry): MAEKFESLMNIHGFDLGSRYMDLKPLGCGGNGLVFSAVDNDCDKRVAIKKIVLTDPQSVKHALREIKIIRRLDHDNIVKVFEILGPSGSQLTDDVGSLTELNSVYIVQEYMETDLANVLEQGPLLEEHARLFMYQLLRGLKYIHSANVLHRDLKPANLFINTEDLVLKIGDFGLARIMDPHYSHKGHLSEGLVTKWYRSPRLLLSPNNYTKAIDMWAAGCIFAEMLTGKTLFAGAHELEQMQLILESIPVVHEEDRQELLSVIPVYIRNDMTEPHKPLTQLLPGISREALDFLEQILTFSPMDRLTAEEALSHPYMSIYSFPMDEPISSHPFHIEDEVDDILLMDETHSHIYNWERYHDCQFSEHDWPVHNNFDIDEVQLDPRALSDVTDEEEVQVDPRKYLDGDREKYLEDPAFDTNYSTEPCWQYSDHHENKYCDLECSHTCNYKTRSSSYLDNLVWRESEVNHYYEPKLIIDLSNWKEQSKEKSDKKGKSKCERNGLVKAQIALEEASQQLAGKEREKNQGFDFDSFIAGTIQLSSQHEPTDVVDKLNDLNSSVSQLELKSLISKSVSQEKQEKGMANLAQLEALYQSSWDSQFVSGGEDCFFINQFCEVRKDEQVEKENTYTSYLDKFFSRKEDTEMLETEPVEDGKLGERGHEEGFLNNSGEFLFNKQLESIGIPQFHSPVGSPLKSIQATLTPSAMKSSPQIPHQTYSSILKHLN

[5] = target: Tyrosine-protein kinase Fes/Fps (Homo sapiens) (UniProt P07332); assay: Inhibition of human FES assessed as remaining activity at 1 uM by ATP-competition binding assay relative to control; outline: as §2
[6] = target: Serine/threonine-protein kinase MAK (Homo sapiens) (UniProt P20794); assay: Inhibition of human MAK assessed as remaining activity at 1 uM by ATP-competition binding assay relative to control; outline: as §2
Chain of Serine/threonine-protein kinase MAK (Homo sapiens) (P20794 whole entry): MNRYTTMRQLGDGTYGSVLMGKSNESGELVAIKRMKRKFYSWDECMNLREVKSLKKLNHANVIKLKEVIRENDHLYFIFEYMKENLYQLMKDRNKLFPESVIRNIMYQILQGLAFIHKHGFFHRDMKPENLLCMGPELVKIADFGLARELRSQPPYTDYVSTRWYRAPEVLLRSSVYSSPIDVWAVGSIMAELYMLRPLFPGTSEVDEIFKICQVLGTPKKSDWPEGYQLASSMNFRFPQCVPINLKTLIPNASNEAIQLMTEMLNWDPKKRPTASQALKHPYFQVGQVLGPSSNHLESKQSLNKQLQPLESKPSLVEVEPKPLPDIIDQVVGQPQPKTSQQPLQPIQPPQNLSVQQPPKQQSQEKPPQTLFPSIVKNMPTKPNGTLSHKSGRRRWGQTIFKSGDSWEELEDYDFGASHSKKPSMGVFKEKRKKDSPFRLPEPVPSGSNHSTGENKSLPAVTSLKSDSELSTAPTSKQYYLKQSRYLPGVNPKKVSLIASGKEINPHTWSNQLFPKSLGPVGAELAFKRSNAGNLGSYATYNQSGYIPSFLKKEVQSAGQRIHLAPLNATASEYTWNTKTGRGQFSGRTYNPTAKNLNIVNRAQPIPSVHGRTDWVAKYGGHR

[7] = target: Tyrosine-protein kinase Mer (Homo sapiens) (UniProt Q12866); assay: Inhibition of human MERTK assessed as remaining activity at 1 uM by ATP-competition binding assay relative to control; outline: as §2
[8] = target: cAMP-dependent protein kinase catalytic subunit beta (Homo sapiens) (UniProt P22694); assay: Inhibition of human PKAC-beta assessed as remaining activity at 1 uM by ATP-competition binding assay relative to control
Outline: (§3)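 Single-concentration (1 μM) screen in an ATP-site-dependent competition binding assay (KINOMEscan, outsourced) covering 395 human kinases, mutants included. Non-covalent binding was read as the remaining signal relative to the control signal.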

[9] = target: Serine/threonine-protein kinase PLK4 (Homo sapiens) (UniProt O00444); assay: Inhibition of human PLK4 assessed as remaining activity at 1 uM by ATP-competition binding assay relative to control; outline: as §3
Chain of Serine/threonine-protein kinase PLK4 (Homo sapiens) (O00444 whole entry): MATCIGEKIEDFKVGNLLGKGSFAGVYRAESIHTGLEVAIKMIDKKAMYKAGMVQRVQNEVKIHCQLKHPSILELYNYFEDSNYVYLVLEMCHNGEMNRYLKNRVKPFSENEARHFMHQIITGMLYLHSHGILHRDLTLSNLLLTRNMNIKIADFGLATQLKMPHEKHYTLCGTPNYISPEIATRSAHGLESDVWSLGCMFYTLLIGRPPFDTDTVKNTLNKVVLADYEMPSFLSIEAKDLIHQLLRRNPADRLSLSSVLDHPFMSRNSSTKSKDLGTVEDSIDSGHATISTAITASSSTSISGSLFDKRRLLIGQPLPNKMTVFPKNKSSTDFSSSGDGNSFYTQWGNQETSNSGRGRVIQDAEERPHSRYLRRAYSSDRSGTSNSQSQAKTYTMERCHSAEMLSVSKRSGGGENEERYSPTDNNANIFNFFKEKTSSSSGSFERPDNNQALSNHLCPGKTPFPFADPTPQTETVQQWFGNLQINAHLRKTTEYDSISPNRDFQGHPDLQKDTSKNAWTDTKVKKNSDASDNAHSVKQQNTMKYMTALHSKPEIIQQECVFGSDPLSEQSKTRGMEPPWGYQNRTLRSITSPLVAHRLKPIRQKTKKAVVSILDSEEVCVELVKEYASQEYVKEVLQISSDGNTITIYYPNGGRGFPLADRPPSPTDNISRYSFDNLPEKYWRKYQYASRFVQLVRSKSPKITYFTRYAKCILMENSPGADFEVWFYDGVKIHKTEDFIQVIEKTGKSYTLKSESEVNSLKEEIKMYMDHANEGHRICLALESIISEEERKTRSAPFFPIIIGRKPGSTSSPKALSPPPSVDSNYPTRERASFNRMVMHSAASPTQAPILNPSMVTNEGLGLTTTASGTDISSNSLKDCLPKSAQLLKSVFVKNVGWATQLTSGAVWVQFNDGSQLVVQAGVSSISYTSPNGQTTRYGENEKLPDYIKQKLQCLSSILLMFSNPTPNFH

[10] = target: Proto-oncogene tyrosine-protein kinase Src (Homo sapiens) (UniProt P12931); assay: Inhibition of human SRC assessed as remaining activity at 1 uM by ATP-competition binding assay relative to control; outline: as §3
Chain of Proto-oncogene tyrosine-protein kinase Src (Homo sapiens) (P12931 2-536 limits assumed): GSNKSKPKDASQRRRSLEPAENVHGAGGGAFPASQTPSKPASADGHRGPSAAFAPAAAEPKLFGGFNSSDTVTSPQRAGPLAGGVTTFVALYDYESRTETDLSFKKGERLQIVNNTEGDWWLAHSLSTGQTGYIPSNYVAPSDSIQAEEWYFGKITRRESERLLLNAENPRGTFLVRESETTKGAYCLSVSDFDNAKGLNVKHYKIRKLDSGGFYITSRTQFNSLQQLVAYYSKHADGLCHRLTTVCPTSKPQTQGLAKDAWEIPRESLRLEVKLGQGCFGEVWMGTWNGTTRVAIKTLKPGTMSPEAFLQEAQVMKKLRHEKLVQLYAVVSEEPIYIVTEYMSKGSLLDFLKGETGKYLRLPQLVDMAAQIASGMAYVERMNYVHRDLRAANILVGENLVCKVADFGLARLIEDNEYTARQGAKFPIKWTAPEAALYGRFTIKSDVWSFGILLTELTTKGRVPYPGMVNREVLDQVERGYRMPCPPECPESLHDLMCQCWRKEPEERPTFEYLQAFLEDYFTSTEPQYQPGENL

[11] = target: Dual specificity testis-specific protein kinase 1 (Homo sapiens) (UniProt Q15569); assay: Inhibition of human TESK1 assessed as remaining activity at 1 uM by ATP-competition binding assay relative to control; outline: as §3
[12] = In vivo inhibition of BCR signaling in female […] mouse assessed as B-cell function at 25 mg/kg, po administered for 24 hrs and measured after stimulation with anti-IgM for 18 h by flow cytometry analysis relative to control; assay type: functional, Splenocyte; set-up: scale not given: the % may be the effect or the level left
Outline: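 Female C57BL/6 mice (5/group) received vehicle or 25 mg/kg drug by oral gavage at time zero, with spleens taken at time points from 3 to 24 h. Splenocytes were stimulated ex vivo with goat anti-mouse IgM at 10μg/mL for 18 h at 37°C in 5% CO2, then Fc-blocked and stained for CD19 plus CD69, CD86 or phospho-S6(S235/236), with 7-AAD to exclude dead cells. Read-out was flow cytometry on >5,000 gated CD19+ cells, compared with vehicle.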

[13] = Antitumor activity against human CLL mononuclear cells xenografted NSG mouse assessed as inhibition in the phosphorylation of ERK at 0.3 mg/ml preadministered with compound via drinking water and measured after 3 weeks by flow cytometry analysis relative to control; assay type: functional; conditions: CLL mononuclear cell, 504 h
Outline: (§4)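 Primary CLL patient mononuclear cells (1 × 10^8 per mouse) engrafted into NSG mice on day 0 after busulfan priming on day −1. Vehicle or drug was given in drinking water from day −1. Mice were killed 3 weeks after engraftment; spleens homogenized, filtered and RBC-lysed; whole blood collected. Six patients, 2–5 mice per patient; paired t-test per patient.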

[14] = Antileukemic activity against human CLL mononuclear cells xenografted NSG mouse assessed as change in blood cells at 0.16 mg/ml preadministered with compound via drinking water and measured after 3 weeks by flow cytometry analysis relative to control; assay type: functional, CLL mononuclear cell; outline: as §4

Chain of Casein kinase I isoform epsilon (Homo sapiens) (P49674 whole entry, looked up, canonical isoform): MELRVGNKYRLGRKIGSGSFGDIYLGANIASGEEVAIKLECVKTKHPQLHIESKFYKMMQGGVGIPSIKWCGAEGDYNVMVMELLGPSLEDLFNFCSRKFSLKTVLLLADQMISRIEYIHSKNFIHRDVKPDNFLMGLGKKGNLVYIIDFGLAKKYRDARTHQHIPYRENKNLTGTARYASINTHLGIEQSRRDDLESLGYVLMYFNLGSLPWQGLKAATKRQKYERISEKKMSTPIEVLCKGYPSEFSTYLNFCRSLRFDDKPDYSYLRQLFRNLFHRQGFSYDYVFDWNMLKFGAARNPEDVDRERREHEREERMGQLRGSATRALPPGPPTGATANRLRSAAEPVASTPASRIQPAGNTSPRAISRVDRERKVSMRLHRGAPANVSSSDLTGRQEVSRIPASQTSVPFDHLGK

`CC#CC(=O)N1CCC[C@H]1c1nc(-c2ccc(C(=O)Nc3ccccn3)cc2)c2c(N)nccn12` [ACALABRUTINIB] showed an Activity [1] of 90%, an Activity [2] of 87% and an Activity [3] of 4.3%. It also gave an Activity [4] of 94%, an Activity [5] of 100% and an Activity [6] of 90%. The Activity [7] was 77%, the Activity [8] was 88% and the Activity [9] was 80%. It also gave an Activity [10] of 78%, an Activity [11] of 83% and an Activity [12] of roughly 70%. The inhibition in vivo at 300 µg/mL [13] was 79% and the Activity [14] was 76%.
